Compound activity from PubChem.
RAD52 anneal inh = blocks human RAD52 DNA annealing | P43351 | recombinant RAD52 DNA annealing, FRET fluorescence | inhibition, % at 18.7 µM | actives 0.46% (n = 360,000);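 active = every replicate showing at least 50% inhibition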
Target sequence (P43351 whole entry, looked up): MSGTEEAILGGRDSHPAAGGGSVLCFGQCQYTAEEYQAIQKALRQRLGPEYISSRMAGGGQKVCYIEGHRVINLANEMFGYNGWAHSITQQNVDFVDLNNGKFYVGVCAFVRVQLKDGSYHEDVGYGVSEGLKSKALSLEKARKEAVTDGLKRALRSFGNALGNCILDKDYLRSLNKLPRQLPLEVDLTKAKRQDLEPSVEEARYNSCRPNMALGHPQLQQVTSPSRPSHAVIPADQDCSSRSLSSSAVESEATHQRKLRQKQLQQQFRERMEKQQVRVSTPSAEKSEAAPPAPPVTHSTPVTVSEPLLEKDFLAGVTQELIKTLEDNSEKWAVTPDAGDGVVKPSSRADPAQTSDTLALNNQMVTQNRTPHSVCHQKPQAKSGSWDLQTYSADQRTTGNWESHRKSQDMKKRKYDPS
PglD DTNB = PglD (C. jejuni) enzyme inhibition; AID 602405; actives 0.098% (n = 360,000); purified PglD enzyme, DTNB colorimetric CoA detection; inhibition, % at 12.5 µM; in the data active = inhibition above about 16%, passing the limit was not always enough
RAD54 branch = blocks human RAD54 Holliday junction branch migration; Q92698; FAM/BHQ fluorescence; inhibition, % at 10.4 µM; actives 0.14% (n = 360,000); AID 602329;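 active = mean normalized replicate activity at least 40 and at least half of replicates scoring 40 or more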;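 also: inhibitors cause a drop in the FAM fluorescence signal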
Cneo AK release = Cryptococcus neoformans lysis via adenylate kinase release; AID 651654; lysis activity, % at 15 µM; actives 0.2% (n = 360,000); C. neoformans lysis, adenylate kinase release luminescence, 4 h; normalised: neutral wells 0, clomiphene wells 100;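 active = mean lysis activity across replicates of at least 80%, whatever share of replicates individually reach that level; inactive = mean lysis activity below 80%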
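Material – Cryptococcus neoformans yeast cells · Quantity – 5 × 10^6 yeast cells/mL · Buffer or medium – YPD medium · Compound – single dose · Timing – 4 h static compound exposure, 37 °C, read 1 h post-reagent · Signal – adenylate kinase release luminescence · Read-out basis – lysis from increased AK signal · Benchmarks – Clomiphene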
Ecoli rRNA inh = inhibits bacterial ribosomal RNA function over humanized ribosomes. E. coli WT GFP vs humanized-ribosome RFP mutants, fluorescence, 24 h; hits give low values; DMSO median 0, no signal -100. GFP signal change (wild-type ribosome), % (test concentration not listed). actives 1.6% (n = 350,000). AID 720706;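 active = significant combined selectivity score with lowered wild-type GFP, culture density cut under 30%, mutant RFP and density less affected; inactive = any of these conditions unmet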
Of the large screens only hits and unclear results are named; the others gave an inactive call; ! = a repeat was not active. Sampled rows, rich in hits. Any-hit rate of the full collection: about 1.9%.

O=S(=O)(c1cccc(Cl)c1)N1[C@@H]2CNC[C@H]1C2c1ccc(-c2cccc(F)c2)cc1 (some centres not stated)	RAD52 anneal inh 54! (no result: PglD DTNB, RAD54 branch, Cneo AK release)
CC(=O)Nc1ccc(NC(=O)c2ccc(C)c(S(=O)(=O)Nc3cccc(C)c3)c2)cc1	Ecoli rRNA inh -27 (no result: PglD DTNB, RAD54 branch, Cneo AK release)
O=C(CCCN1C(=O)C(c2ccccc2)Oc2cccnc21)Nc1cccc(F)c1 (configuration not stated)	Ecoli rRNA inh -27
COc1ccc(OCC(O)CN2CCN(CC(O)COc3ccc(OC)cc3)CC2)cc1 (configuration not stated)	none
Cc1cc(C(=O)N/N=C/c2ccc(-c3ccc([N+](=O)[O-])cc3Cl)o2)n[nH]1	Ecoli rRNA inh -32
N#CCCCCn1ccc(NC(=O)c2ccc(Cl)cc2O)n1	Ecoli rRNA inh -30.4 (no result: PglD DTNB, RAD54 branch, Cneo AK release)
CC(=O)c1cccc(NC(=O)Nc2cnn(Cc3ccc(F)cc3)c2)c1	Ecoli rRNA inh -22.2 (no result: PglD DTNB, RAD54 branch, Cneo AK release)
O=C(NCC(c1ccco1)N1CCCCC1)c1ccc(NS(=O)(=O)c2ccc(F)cc2)cc1 (configuration not stated)	Ecoli rRNA inh -20
COc1ccc(S(=O)(=O)N[C@@H]2CC[C@H](CCn3cc(C(C)C)nn3)O[C@@H]2CO)cc1	none
COc1ccc(CNc2ncnc3cc(OC)c(OC)cc23)cc1OC	Ecoli rRNA inh -16.9 (no result: PglD DTNB, RAD54 branch, Cneo AK release)
COc1ccc(-c2nc(CN3CCN(Cc4cccc(F)c4)CC3)c(C)o2)cc1	none
O=C(Nc1cccc(O)c1)c1cc(-c2ccccc2Cl)on1	Ecoli rRNA inh -25
CC(=O)Nc1cccc(NC(=O)CSc2ccc(-c3cccnc3)nn2)c1	Ecoli rRNA inh -26 (no result: PglD DTNB, RAD54 branch, Cneo AK release)
CCCCN1C(N)=NC[C@@H]1Cc1ccc(O)cc1	none
CO[C@@H]1CN(C)C(=O)c2cc(NC(=O)Nc3ccc(Cl)c(Cl)c3)ccc2OC[C@H](C)NC[C@@H]1C	RAD52 anneal inh 52.0
CN(Cc1c(C(=O)N/N=C/c2cccc(O)c2)nnn1-c1nonc1N)c1ccccc1	none (no result: RAD52 anneal inh, Ecoli rRNA inh)
COc1ccc2c3c([nH]c2c1)[C@@H](CO)N(S(=O)(=O)c1cn(C)cn1)CC31CCN(Cc2ccccc2F)CC1	none (no result: PglD DTNB, RAD54 branch, Cneo AK release)
Cc1cc(Cl)n2ncc(-c3ccccc3)c2n1	Ecoli rRNA inh -32.5
COc1ccc(CN2CC3(C2)CN(Cc2ccc4c(c2)OCO4)[C@H](CO)c2[nH]c4cc(OC)ccc4c23)cc1	none (no result: RAD52 anneal inh, PglD DTNB, RAD54 branch, Cneo AK release)
COc1ccc(-c2coc3c(C(=O)NCCN(C)C)cccc23)c(C)c1	none
COc1ccc(C)c2sc(N(CCCN(C)C)C(=O)c3ccc(S(=O)(=O)N4CCc5ccccc5C4)cc3)nc12	RAD52 anneal inh 95
CN(C)Cc1nc2ccccc2c(=O)n1Cc1nc(-c2cccc([N+](=O)[O-])c2)cs1	Ecoli rRNA inh -24 (no result: PglD DTNB, RAD54 branch, Cneo AK release)
Cc1nn(-c2ccccc2)c(C)c1-c1cc(C(=O)N/N=C/c2ccc(O)cc2)[nH]n1	Ecoli rRNA inh -24 (no result: PglD DTNB, RAD54 branch, Cneo AK release)
Cc1cccc(C)c1OCC(O)CN1CCN(c2ccccc2)CC1 (configuration not stated)	Ecoli rRNA inh -28.7
O=C(C[C@@H]1C=C[C@@H](NC(=O)Nc2cc(F)ccc2F)[C@H](CO)O1)NCCCN1CCOCC1	Cneo AK release 103
COc1cccc2sc(N(CCN(C)C)C(=O)c3ccc4c(c3)CCCC4)nc12	Ecoli rRNA inh -30.4
CCN1/C(=C/c2ccc3ccccc3[n+]2CCCS(=O)(=O)[O-])C=Cc2cc(C)ccc21	none
C[C@@H]1CN([C@@H](C)CO)S(=O)(=O)c2ccc(-c3cncnc3)cc2O[C@@H]1CN(C)C(=O)C1CCCCC1	none
COc1cccc(C(=O)/C=C/Nc2ccc(S(=O)(=O)Nc3nc(C)cc(C)n3)cc2)c1	Ecoli rRNA inh -21.2 (no result: PglD DTNB, RAD54 branch, Cneo AK release)
O=C1O[C@H](c2ccccc2)[C@H](c2ccccc2)N2[C@H]1[C@@H](C(=O)N1CCCCCCC1)[C@]1(C(=O)Nc3ccc(C#CC4=CCCCC4)cc31)[C@H]2c1ccccc1OCCO	none (no result: Ecoli rRNA inh)
C[C@H](CO)N1C[C@H](C)[C@H](CN(C)S(=O)(=O)c2cn(C)cn2)Oc2ccc(NC(=O)C3CC3)cc2C1=O	none
Cc1ccc(S(=O)(=O)Nc2ccc3c(c2)C(=O)N([C@H](C)CO)C[C@@H](C)[C@@H](CN(C)Cc2ccc(C(=O)O)cc2)OCCCC[C@@H](C)O3)cc1	none
CO[C@H](CN(C)Cc1nccs1)[C@H](C)CN([C@@H](C)CO)S(=O)(=O)c1ccc(F)cc1	none
COc1ccc(C#Cc2ccc3c(c2)[C@]2(C(=O)N3)[C@H](c3ccc(O)cc3)N3[C@H](c4ccccc4)[C@H](c4ccccc4)OC(=O)[C@H]3[C@@H]2C(=O)N2CCc3cc(OC)c(OC)cc3C2)cc1	none (no result: Ecoli rRNA inh)
O=C(NC[C@H]1N[C@H](CO)[C@@H]1c1ccc(-c2cncnc2)cc1)C1CCCC1	none (no result: PglD DTNB, RAD54 branch, Cneo AK release)
CCCOc1ccccc1/C=C(\C#N)C(=O)Nc1cccc(C)n1	Ecoli rRNA inh -23.5
CC1(C)CC(NC(=O)c2ccccc2)CC(C)(C)N1	none
COCC(=O)Nc1ccc2c(c1)C(=O)N(C)[C@H]1CC[C@H](CC(=O)Nc3cn(C)nc3C)O[C@@H]1CO2	none (no result: RAD52 anneal inh, PglD DTNB, RAD54 branch, Cneo AK release)
C/C(N)=C(/C#N)C(=O)COC(=O)c1cccc2ccccc12	none
Cc1cccc(S(=O)(=O)N2CCCCN3[C@@H](CO)[C@@H](c4ccc(-c5ccccc5)cc4)[C@@H]3C2)c1	RAD52 anneal inh 63.5 (no result: Ecoli rRNA inh)
CNC[C@H]1Oc2ncc(-c3cncnc3)cc2C(=O)N([C@@H](C)CO)C[C@H]1C	none (no result: PglD DTNB, RAD54 branch, Cneo AK release)
COc1ccc(NC(=O)CN(C)C(=O)CSc2ccc(Br)cc2)cc1	Ecoli rRNA inh -30.2
COc1ccc(NC(=O)Nc2cc(C(C)(C)C)on2)cc1OC	Ecoli rRNA inh -26.3
CCOc1ccc2[nH]c3c(N4CCN(C(=O)c5ccco5)CC4)ncnc3c2c1	Ecoli rRNA inh -36
O=C(Nc1ccc(C(F)(F)F)cc1)N1C[C@@H]2N[C@H](C1)C2c1ccc(-c2ccccc2)cc1 (some centres not stated)	RAD52 anneal inh 79! (no result: PglD DTNB, RAD54 branch, Cneo AK release)
CO[C@@H]1CN(C)C(=O)c2cc(NC(=O)c3ccno3)ccc2OC[C@@H](C)N(S(C)(=O)=O)C[C@H]1C	none
NCCCCNCCCN	none (no result: Ecoli rRNA inh)
Cc1csc2c(N3CCN(C(=O)Nc4ccccc4)CC3)ncnc12	Ecoli rRNA inh -28
O=C1/C(=C/c2ccc(O)cc2)SC(=S)N1CC1CCCO1 (configuration not stated)	Ecoli rRNA inh -24.2 (no result: PglD DTNB, RAD54 branch, Cneo AK release)
O=C(C[C@@H]1C[C@@H]2c3cc(NC(=O)C4CCC4)ccc3O[C@@H]2[C@H](CO)O1)NCc1cccc(F)c1	Cneo AK release 86
Cc1ccc(C(=O)COC(=O)c2ccc(O)cc2)cc1	Ecoli rRNA inh -27 (no result: PglD DTNB, RAD54 branch, Cneo AK release)
CO[C@@H]1CN(C)C(=O)c2ccc(NC(=O)c3nc4ccccc4s3)cc2OC[C@@H](C)N(Cc2cncnc2)C[C@@H]1C	none (no result: RAD52 anneal inh, PglD DTNB, RAD54 branch, Cneo AK release)
O=C(C[C@@H]1C[C@@H]2c3cc(NC(=O)NC4CCCCC4)ccc3O[C@@H]2[C@@H](CO)O1)NCc1cccnc1	PglD DTNB 54
Clc1cccc(CN2CCCCCC2)c1	none
COc1cccc(S(=O)(=O)Nc2ccc3c(c2)[C@H]2C[C@@H](CC(=O)NCc4cccc(F)c4)O[C@@H](CO)[C@H]2O3)c1	none
CN(C)C(=O)c1cccc(-c2ccc([C@H]3[C@@H](C#N)N(C(=O)C4CC4)[C@@H]3CO)cc2)c1	none
CC(NCC(O)COCCC12CC3CC(CC(C3)C1)C2)c1ccccc1 (configuration not stated)	RAD52 anneal inh 55
Cc1cc(Oc2ccc(Cl)cc2)nc(-c2ccccn2)n1	Ecoli rRNA inh -33
